# RGS4 block: human RGS4 inhibition | HEK293 M3R/RGS4 inducible, Fluo-4 calcium flux; hits give high values; triggered by carbachol at its EC20 | hit rate 0.45% among 310,000 | P49798 | AID 463165 | B-score at 10 µM;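 active = B-score, a plate-corrected calcium signal, over three deviations above library mean, with baseline fluorescence within five deviations of library mean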;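 also: RGS4 expression induced by doxycycline in cells with stable M3 receptor; B-score is computed from the integrated fluorescence ratio over baseline after carbachol; higher B-score means a larger calcium signal and so more RGS4 inhibition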
# Target sequence (P49798 whole entry, looked up): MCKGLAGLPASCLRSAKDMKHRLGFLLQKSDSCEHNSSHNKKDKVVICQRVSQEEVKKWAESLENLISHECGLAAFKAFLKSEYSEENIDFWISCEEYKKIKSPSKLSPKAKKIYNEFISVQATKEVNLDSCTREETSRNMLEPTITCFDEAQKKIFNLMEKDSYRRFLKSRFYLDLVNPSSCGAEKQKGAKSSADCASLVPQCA
# PHOSPHO1 inh: PHOSPHO1 (human) inhibition. Q8TCT1. recombinant PHOSPHO1, absorbance phosphatase assay. inhibition, % at 13.3 µM. hit rate 1.1% among 290,000. AID 1565; in the data active = inhibition above about 60%
# Target sequence (Q8TCT1 whole entry, looked up): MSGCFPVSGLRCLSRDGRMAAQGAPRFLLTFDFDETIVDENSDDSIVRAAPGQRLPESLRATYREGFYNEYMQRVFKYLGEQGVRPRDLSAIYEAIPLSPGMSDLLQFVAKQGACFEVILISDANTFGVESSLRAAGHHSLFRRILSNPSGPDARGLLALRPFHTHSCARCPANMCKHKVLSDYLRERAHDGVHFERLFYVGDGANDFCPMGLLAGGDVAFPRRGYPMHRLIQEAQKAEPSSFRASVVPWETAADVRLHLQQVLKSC
# MrgX1 antagonist: blocks BAM8-22 activation of human MrgX1 receptor | AID 588676 | hit rate 1.3% among 310,000 | B-score at 10 µM | Q96LB2 | MRGX1-HEK293 calcium flux, Fluo-4, BAM8-22 antagonism; hits give low values;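 active = calcium-response B-score plate-corrected more than 3 library SD below zero, starting fluorescence within 5 deviations, no agonist response on first addition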;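 also: peak minus trough fluorescence over baseline after final BAM8-22 challenge near maximal dose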
# MrgX1 agonist: human MrgX1 receptor agonism, primary screen. Q96LB2. MrgX1-HEK293 cells, Fluo-4 calcium fluorescence, agonist mode; hits give high values. B-score at 10 µM. hit rate 0.44% among 310,000. AID 588627;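 active = calcium response B-score plate-corrected fluorescence ratio at least 3 library SD, with starting fluorescence B-score inside 5 SD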
#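 System – MrgX1-expressing HEK293 cells · Incubation – cells plated overnight, dye loaded 0.5 h 37 °C, 0.5 h room temperature · Technique – kinetic Fluo-4 NW fluorescence of intracellular calcium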
# MrgX1 allo act: allosterically activates human MrgX1 receptor signaling. Q96LB2. MrgX1-HEK293, Fluo-4 calcium flux, FDSS; hits give high values. B-score at 10 µM. hit rate 0.63% among 310,000;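 active = plate-corrected calcium response at least 3 library SD above typical, normal starting fluorescence, not activating the receptor alone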;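 also: compound read alongside a low EC10 to EC30 dose of BAM8-22 agonist; peak minus trough fluorescence over baseline measured at the second addition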
# RGS4 act: potentiators or activators of RGS4 | HEK293 M3R/inducible RGS4, carbachol calcium flux Fluo4; hits give low values | B-score at 10 µM | hit rate 0.92% among 310,000 | AID 463111;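 active = B-score of the integrated calcium signal more than 4 SD below the library mean, with starting fluorescence not abnormally high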;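 also: negative B-score means reduced calcium response which marks RGS4 activation or potentiation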
#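 Detection: kinetic calcium fluorescence imaging with Fluo4-AM dye, 2 µM / Material: HEK293 cells with stable M3R and inducible RGS4 / Schedule: recording 10 s baseline at 1 Hz, 100 s post-agonist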
# Hits are given with their value; . = inactive; / = no result given. Compounds with a hit are over-represented: about 4.5% of the library has one in this group of screens.
SMILES,RGS4 block,PHOSPHO1 inh,MrgX1 antagonist,MrgX1 agonist,MrgX1 allo act,RGS4 act
COc1ccc(-c2nnc(SCc3csc(N)n3)n2C)cc1,.,73.4,.,.,.,.
COc1ccccc1CNC(=O)C(C)n1cccc1C(=O)c1ccccc1 (stereo not drawn),.,64,.,.,.,.
Cc1ccc(-c2csc(N/N=C/C=C/c3ccccc3)n2)cc1,.,.,-5.4,.,.,.
Nc1cc2c3c(cccc3c1)C(=O)N(CCN1CCCC1)C2=O,.,.,-4.7,.,.,.
Cc1cccc(NC(=O)COc2ccc(/C=N\n3cnnc3)cc2)c1,.,.,.,.,.,.
Cc1ccc(-c2ccc(/C=N/N3C(=O)C4C5C=CC(C6CC56)C4C3=O)o2)c([N+](=O)[O-])c1 (stereo not drawn),.,69,.,.,.,.
Cc1ccc(C)c(Cn2c(C(=O)OC(C)C)cc3c2ccn3C)c1,.,.,.,.,.,-7
Cc1ccc(NC(=O)Nc2cccc([N+](=O)[O-])c2)cc1F,.,.,-6.11,.,.,.
O=C(COc1cc(Cl)c(Cl)cc1Cl)Nc1ccc([N+](=O)[O-])cc1Cl,.,.,.,.,.,.
CC(=O)N1CCOc2ccc(S(=O)(=O)N3CCC(C(=O)NCc4ccc(C)cc4)CC3)cc21,.,.,.,.,.,.
FC(F)(F)c1cnc(-n2cc[nH]c2=S)c(Cl)c1,.,97.6,.,.,.,.
COc1ccc(S(=O)(=O)N2CCOCC2)cc1NC(=O)CN1CCN(C)CC1,.,/,.,.,.,.
CCCCN(CC)CCCNC(=O)C1CCN(c2ncnc3c2sc2cccc(F)c23)CC1,.,.,.,.,.,-7.1
S=c1[nH]nc(CSCc2ccccc2Cl)n1-c1ccccc1,.,105,.,.,.,.
Cc1cccc(NC(=S)NNC(=S)NCc2ccccc2)c1,.,77.5,.,.,.,.
CCCn1nc(NC(=O)CC(C)C)c2cc3ccccc3nc21,.,68.9,.,.,.,.
CCC(=O)Nc1ccc(C(=O)Cn2ncc(Cl)c(Cl)c2=O)cc1,.,.,.,.,.,.
Cc1cccc(N2CCN(C(=O)CCNS(=O)(=O)c3cccs3)CC2C)c1 (stereo not drawn),.,.,.,.,.,.
O=C(c1ccc2c(c1)OCO2)[C@@H]1[C@@H]2C(=O)N(C3CCCCC3)C(=O)[C@@H]2C2c3ccccc3C=CN21 (stereo partly drawn),.,.,/,/,/,.
COc1ccc2c(c1)c(/C=N/Nc1ccc(C(=O)O)cc1)c(C)n2C,.,.,.,.,.,.
COc1ccc(Cn2nnnc2C(c2cc3ccc(OC)cc3[nH]c2=O)N2CCCCCC2)cc1 (stereo not drawn),.,85.6,.,.,.,.
O=C(CC1C(=O)NCCN1Cc1ccc(-c2ccccc2)cc1)NCC1CC1 (stereo not drawn),.,60,.,.,.,.
CCOC(=O)c1c(/N=C/c2ccc(OC)cc2O)sc2c1CCN(C)C2,.,.,-4.8,.,.,.
COc1ccccc1C(=O)NN=C1CCN(Cc2ccccc2)CC1,.,.,.,.,.,.
N=C1S/C(=C\c2ccco2)C(=O)N1c1nccs1,.,.,.,48,.,.
SMILES,RGS4 block,PHOSPHO1 inh,MrgX1 antagonist,MrgX1 agonist,MrgX1 allo act,RGS4 act
CN1CCN(S(=O)(=O)c2ccc(NC(=O)c3ccc(F)cc3Cl)cc2)CC1,.,/,.,.,.,.
CCNc1nc(OC)nc(SCC(=O)Nc2ccccc2)n1,.,.,.,.,.,.
NCC/C=C1/c2ccccc2CSc2ccccc21,.,.,.,.,.,-7.01
O=C(NC(=S)NCCc1ccccc1)c1cccc(Cl)c1,.,.,.,.,.,.
N#CCc1ccc(OC(=O)c2ccncc2)cc1,.,/,.,.,.,.
CC(NC(=O)CCCn1cc([N+](=O)[O-])cn1)c1ccccc1 (stereo not drawn),.,.,.,.,.,.
COc1cccc(-c2nnc(SCC(=O)NCc3ccc4c(c3)OCO4)n2Cc2ccco2)c1,.,76.1,.,.,.,.
O=C(O)c1ccc2c3c(ncnc13)-c1ccccc1C2=O,.,105,.,.,.,.
CCN1CCN(C(=O)CN(c2cc(OC)ccc2OC)S(C)(=O)=O)CC1,.,.,.,.,.,.
CCOC(=O)c1[nH]c2ccc(Br)cc2c1NC(=O)CCN1CCCCC1,/,.,/,/,/,/
COc1ccccc1NC(=O)Nc1nc(CC(=O)N2CCN(c3ccccc3F)CC2)cs1,.,/,.,.,.,-7.1
CCCN(C(=O)c1ccco1)c1nnc(-c2ccccc2C)s1,.,.,.,.,.,.
Cc1ccc(C2=NNC(C(O)C(O)C(O)C(O)CO)S2)cc1 (stereo not drawn),.,90,.,.,.,.
C=CCn1c(CCc2cc(C(C)(C)C)c(O)c(C(C)(C)C)c2)n[nH]c1=S,.,.,.,.,.,.
O=C(COc1ccc(/C=C\[N+](=O)[O-])cc1)N1CCOCC1,.,.,.,34.9,.,.
COc1cc(NC(=O)c2cc3nc(C4CC4)cc(C(F)(F)F)n3n2)c(OC)cc1Cl,.,60,.,.,.,.
C/C(=N\NC(=O)COc1ccccc1[N+](=O)[O-])c1cccc(NC(=O)c2ccncc2)c1,.,.,.,.,.,.
O=C(Nc1ccc(F)cc1)Nc1ccccc1C(=O)NCCN1CCNC1=O,.,.,.,.,.,.
CCOc1cc(/C=C2\SC(=S)N(NC(=O)c3cccnc3)C2=O)ccc1O,.,.,-5.9,.,.,.
CC(Oc1ccccc1)C(=O)Nc1cccc([N+](=O)[O-])c1 (stereo not drawn),.,60.1,.,.,.,.
C#CCOCCOCCOCCNc1nc(N2CCN(C(=O)CCCCCCCCCCNC(=O)[C@@H](CCSC)n3cc(CCO)nn3)CC2)nc(N2CCN(C(=O)CCCCCCCCCCNC(=O)[C@H]([C@@H](C)CC)n3cc(CCCCN=C(N)N)nn3)CC2)n1,/,/,.,.,.,/
CNC(=O)C(=O)NCC1OCCN1S(=O)(=O)c1ccc(C)cc1 (stereo not drawn),.,.,.,.,.,.
CC(C)C(C(=O)OCC(=O)c1ccccc1)N1C(=O)C2C3C=CC(C3)C2C1=O (stereo not drawn),.,.,.,.,.,.
Cc1cc(C)n2nc(SC(C)C(=O)NCc3ccco3)nc2n1 (stereo not drawn),.,64,.,.,.,.
O=C1S/C(=C/c2ccccc2F)C(=O)N1CCN=C1NS(=O)(=O)c2ccccc21,.,.,.,.,.,.
NC(=O)c1ccsc1NC(=O)c1ccc(N2CCCC2=O)cc1,.,.,.,.,.,.
C/C(=N/N=C(/N)SCc1ccccc1)C(C)(C)C,.,.,.,.,9.9,.
